Reference: ChEMBL document CHEMBL1125618, “Studies on (H(+)-K+)-ATPase inhibitors of gastric acid secretion. Prodrugs of 2-[(2-pyridinylmethyl)sulfinyl]benzimidazole proton-pump inhibitors” (J Med Chem, 1991)
Calls of active or inactive are those of the source. The rule behind the calls is not given here.

What was measured:
[1] = target: T1, Potassium-transporting ATPase (Rattus norvegicus) (UniProt P09626+P18598); assay: Inhibition of isolated rat H+/K+ ATPase.; format: protein-complex assay
In short: (§1)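 Male Sprague-Dawley rats (~230 g), fasted 16 h without food or water in restraining cages. Compound in 1 mL isotonic saline with 25% ethanol, given sc or by gavage. Killed 3 h later. Fundic mucosa pooled from four rats per treatment, homogenized, microsomes isolated at 170000g. K+-stimulated ATPase assayed as for hog enzyme. ED50 from at least five doses, each in triplicate.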

[2] = organism: Oryctolagus cuniculus; assay: Antisecretory effect in isolated rabbit gastric glands as measured by aminopyrine uptake; format: functional, Stomach
In short: (§2)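 Gastric glands from male New Zealand rabbits (1.5-2.0 kg), isolated by collagenase digestion at 37 °C, pH 7.4. Incubated with compound 45 min at 37 °C with vigorous shaking. Pellet and supernatant radioactivity counted by liquid scintillation. ID50 from at least six doses, duplicate at each dose.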

[3] = target: T1, Potassium-transporting ATPase (Rattus norvegicus); assay: Activity was evaluated by measuring the inhibition of isolated rat H+/K+ ATPase at 10 mg/kg; format: organism-based; set-up: dose 10 mg/kg; in short: as §1
[4] = target: Potassium-transporting ATPase (Sus scrofa, UniProt P19156); assay: (§3) Activity was evaluated by measuring the inhibition of isolated hog H+/K+ ATPase; format: protein-complex assay
Chain of Potassium-transporting ATPase (Sus scrofa, UniProt P19156) (P18434 whole entry): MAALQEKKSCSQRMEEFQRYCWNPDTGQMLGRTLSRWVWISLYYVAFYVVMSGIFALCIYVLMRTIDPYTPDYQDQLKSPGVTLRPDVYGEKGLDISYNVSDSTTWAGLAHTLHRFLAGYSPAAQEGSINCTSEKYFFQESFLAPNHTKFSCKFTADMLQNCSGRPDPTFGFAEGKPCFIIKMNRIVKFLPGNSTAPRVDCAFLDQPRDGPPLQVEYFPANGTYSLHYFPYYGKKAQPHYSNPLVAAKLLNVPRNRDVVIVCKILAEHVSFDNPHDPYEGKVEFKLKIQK
Chain of Potassium-transporting ATPase (Sus scrofa, UniProt P19156) (P19156 whole entry): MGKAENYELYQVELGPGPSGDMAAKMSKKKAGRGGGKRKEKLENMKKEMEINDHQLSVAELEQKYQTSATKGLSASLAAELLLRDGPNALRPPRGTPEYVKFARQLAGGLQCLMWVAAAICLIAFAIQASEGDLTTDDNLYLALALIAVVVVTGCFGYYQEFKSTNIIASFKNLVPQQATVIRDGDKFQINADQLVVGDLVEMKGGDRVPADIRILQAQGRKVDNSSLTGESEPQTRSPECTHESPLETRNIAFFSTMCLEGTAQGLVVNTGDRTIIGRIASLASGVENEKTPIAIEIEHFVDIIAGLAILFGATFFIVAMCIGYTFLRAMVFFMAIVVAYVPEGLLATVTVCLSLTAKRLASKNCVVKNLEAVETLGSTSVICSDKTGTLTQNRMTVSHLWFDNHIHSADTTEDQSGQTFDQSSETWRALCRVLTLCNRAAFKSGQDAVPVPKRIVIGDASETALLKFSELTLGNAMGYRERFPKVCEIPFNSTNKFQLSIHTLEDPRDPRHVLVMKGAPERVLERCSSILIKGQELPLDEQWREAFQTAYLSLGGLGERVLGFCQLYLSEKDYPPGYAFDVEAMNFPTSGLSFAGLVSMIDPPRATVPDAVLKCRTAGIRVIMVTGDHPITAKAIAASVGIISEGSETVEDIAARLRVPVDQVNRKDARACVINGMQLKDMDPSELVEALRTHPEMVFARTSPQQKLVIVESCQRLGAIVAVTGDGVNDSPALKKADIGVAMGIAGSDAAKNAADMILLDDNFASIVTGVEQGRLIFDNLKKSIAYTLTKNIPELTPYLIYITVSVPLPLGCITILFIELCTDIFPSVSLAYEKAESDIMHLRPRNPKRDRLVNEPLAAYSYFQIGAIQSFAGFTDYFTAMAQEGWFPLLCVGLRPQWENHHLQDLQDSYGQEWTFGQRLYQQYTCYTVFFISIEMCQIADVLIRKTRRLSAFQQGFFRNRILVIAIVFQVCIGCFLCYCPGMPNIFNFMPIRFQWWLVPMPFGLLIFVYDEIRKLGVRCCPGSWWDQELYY
In short: (§4)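 Hog fundic mucosa microsomes. Vesicles (30 μg) preincubated with compound at 37 °C in 40 mM Tris-acetate pH 7.4, 7 mM NH4Cl, with or without KCl. Reaction started with 2 mM ATP (final), run 10 min at 37 °C, stopped with cold TCA plus charcoal. Released inorganic phosphate measured colorimetrically. IC50 from dose-response, mean of triplicates.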

[5] = organism: Oryctolagus cuniculus; assay: Antisecretory effect in isolated rabbit gastric glands as measured by aminopyrine uptake; Inactive, 1E-4M concentration; format: functional; settings: Stomach; in short: as §2
[6] = target: T1, Potassium-transporting ATPase (Rattus norvegicus); assay: Inhibition of isolated rat H+/K+ ATPase at 10 mg/kg; Inactive; format: functional, organism-based; set-up: dose 10 mg/kg; in short: as §1
[7] = target: T1, Potassium-transporting ATPase (Rattus norvegicus); assay: Activity was evaluated by measuring the inhibition of isolated rat H+/K+ ATPase, sc; format: protein-complex assay; in short: as §1
[8] = target: T2, Potassium-transporting ATPase (Sus scrofa) (UniProt P18434+P19156); assay: as §3; format: protein-complex assay; settings: concentration not given here; in short: as §4
[9] = organism: Oryctolagus cuniculus; assay: Antisecretory effect in isolated rabbit gastric glands as measured by aminopyrine uptake; no effect, 1E-4M concentration; format: functional; settings: Stomach; in short: as §2
[10] = target: T1, Potassium-transporting ATPase (Rattus norvegicus); assay: Inhibitory activity was evaluated by measuring the inhibition of isolated rat H+/K+ ATPase at a concentration of 10 mg/kg; format: organism-based; set-up: dose 10 mg/kg; in short: as §1
[11] = tested on: Rattus norvegicus; assay: Inhibition of acid secretion was determined by the compound administered subcutaneously in rats; format: functional; settings: sc
In short: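 Pylorus-ligated (Shay) rats: female Upjohn or Charles River rats fasted 24 h, water withheld the last 18 h. Compound given once sc. Pylorus ligated under ether, then 10 mL saline sc. Gastric juice acidity titrated with 0.1 M NaOH as output (mequiv/2 or 3 h). Usually 12 controls and 5-6 rats per dose.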

[12] = target: T1, Potassium-transporting ATPase (Rattus norvegicus); assay: Activity was evaluated by measuring the inhibition of isolated rat H+/K+ ATPase; no effect, 10 mg/kg sc
[13] = target: T3, Potassium-transporting ATPase (Sus scrofa, UniProt P18434+P19156); assay: Activity was evaluated by measuring the inhibition of isolated hog H+/K+ ATPase; No effect at 5E-4; format: protein-complex assay; in short: as §4
T3 sequence (P18434 whole entry): as the sequence (P18434 whole entry) above
T3 sequence (P19156 whole entry): as the sequence (P19156 whole entry) above

[14] = target: T2, Potassium-transporting ATPase (Sus scrofa); assay: Activity was evaluated by measuring the inhibition of isolated hog H+/K+ ATPase at concentration of 5E-4; format: protein-complex assay; in short: as §4
[15] = tested on: Potassium-transporting ATPase (Rattus norvegicus); assay: Activity was evaluated by measuring the inhibition of isolated rat H+/K+ ATPase at 10 mg/kg; Inactive
[16] = target: T1, Potassium-transporting ATPase (Rattus norvegicus); assay: Activity administered subcutaneously was evaluated by measuring the inhibition of isolated rat H+/K+ ATPase; format: protein-complex assay; in short: as §1
[17] = target: T3, Potassium-transporting ATPase; assay: Activity was evaluated by measuring the inhibition of isolated hog H+/K+ ATPase; No effect; format: protein-complex assay; in short: as §4

| ED50 [1] [mg/kg] | IC50 [4] [µM] | Structure (SMILES) | ID50 [2] [M] | further results |
| --- | --- | --- | --- | --- |
| 4 | – | CC(C)C(=O)OCn1c([S+]([O-])Cc2ccccn2)nc2ccccc21 (stereo not given) | 3e-05 | – |
| – | 20 | CCSc1ccnc(C[S+]([O-])c2nc3ccccc3n2C(=O)OCc2ccc([N+](=O)[O-])cc2)c1C (stereo not given) | 1.5e-06 | inhibition [3]: 44% |
| 2 | – | CCSc1ccnc(C[S+]([O-])c2nc3ccccc3n2C(C)OC(C)=O)c1C (stereo in doubt; 19a) | – | – |
| – | – | c1ccc(CSc2nc3ccccc3n2CN2CCOCC2)nc1 | – | ID50 [5]: inactive; ED50 [6]: inactive |
| 2 | – | CCSc1ccnc(C[S+]([O-])c2nc3ccccc3n2C(C)OC(C)=O)c1C (stereo in doubt; 19b) | – | – |
| – | – | [O-][S+](Cc1ccccn1)c1nc2ccccc2n1CCN1CCOCC1 (stereo not given) | – | ID50 [5]: inactive |
| – | 1000 | CCOC(C)n1c([S+]([O-])Cc2ccccn2)nc2ccccc21 (stereo not given) | – | ID50 ([2]; Stomach): inactive; ED50 [7]: 5 mg/kg |
| – | 30 | CCSc1ccnc(C[S+]([O-])c2nc3ccccc3n2CCN2CCCCC2)c1C (stereo not given) | 2e-05 | ED50 [6]: inactive |
| – | – | Cn1c([S+]([O-])Cc2ccccn2)nc2ccccc21 (stereo not given) | 0.001 | inhibition [8]: 18%; ED50 [6]: inactive |
| – | – | CC(=O)OC(C)n1c([S+]([O-])Cc2ccccn2)nc2ccccc21 (stereo in doubt; 18a) | – | ID50 [9]: inactive |
| – | – | CCCCCCCCOC(=O)n1c([S+]([O-])Cc2nccc(SCC)c2C)nc2ccccc21 (stereo not given) | 1e-05 | – |
| – | – | CC(OC(=O)c1ccccc1)n1c([S+]([O-])Cc2ccccn2)nc2ccccc21 (stereo in doubt; 29b) | – | inhibition [10]: 35%; ID50 [9]: inactive |
| 5 | 20 | CCSc1ccnc(C[S+]([O-])c2nc3ccccc3n2C(=O)Oc2ccccc2)c1C (stereo not given) | 1.5e-06 | – |
| 1.5 | 200 | CCOC(C)n1c([S+]([O-])Cc2nccc(SCC)c2C)nc2ccccc21 (stereo not given) | 5e-07 | – |
| 1 | 500 | COc1c(C)cnc(C[S+]([O-])c2nc3ccccc3n2COC(C)=O)c1C (stereo not given) | 2e-07 | – |
| – | 1000 | COc1c(C)cnc(C[S+]([O-])c2nc3ccccc3n2CCN2CCOCC2)c1C (stereo not given) | 7e-05 | ED50 [6]: inactive |
| 4 | – | [O-][S+](Cc1ccccn1)c1nc2ccccc2[nH]1 (stereo not given) [TIMOPRAZOLE] | 2e-05 | ED50 [11]: 2.5 mg/kg; inhibition [8]: 27% |
| – | – | CC(OC(=O)C(C)(C)C)n1c([S+]([O-])Cc2ccccn2)nc2ccccc21 (stereo in doubt; 30b) [listing 1 of 2 here] | – | inhibition [10]: 40% |
| – | – | CCSc1ccnc(C[S+]([O-])c2nc3ccccc3n2COCCOC)c1C (stereo not given) | 1e-05 | ED50 [6]: inactive |
| – | 10 | CCSc1ccnc(C[S+]([O-])c2nc3ccccc3n2C(=O)OCCCl)c1C (stereo not given) | 2e-06 | inhibition [3]: 40% |
| – | 10 | CCSc1ccnc(C[S+]([O-])c2nc3ccccc3n2C(=O)OC(C)(C)C(Cl)(Cl)Cl)c1C (stereo not given) | 5e-05 | ED50 [12]: inactive |
| – | – | CCSc1ccnc(C[S+]([O-])c2nc3ccccc3n2COC(=O)c2ccccc2)c1C (stereo not given) | 1.5e-06 | IC50 [13]: Not Active; inhibition [10]: 30% |
| – | 20 | COc1c(C)cnc(C[S+]([O-])c2nc3ccccc3[nH]2)c1C (stereo not given) | 2e-07 | – |
| 5 | – | CCSc1ccnc(C[S+]([O-])c2nc3ccccc3n2COC(=O)C(C)(C)C)c1C (stereo not given) | 5e-06 | inhibition [14]: 30% |
| 1 | – | COc1ccc2[nH]c([S+]([O-])Cc3ncc(C)c(OC)c3C)nc2c1 (stereo not given) [OMEPRAZOLE] | 2e-07 | ED50 [11]: < 1 mg/kg |

| ED50 [1] [mg/kg] | IC50 [4] [µM] | Structure (SMILES) | ID50 [2] [M] | further results |
| --- | --- | --- | --- | --- |
| – | – | CC(OC(=O)c1ccccc1)n1c([S+]([O-])Cc2ccccn2)nc2ccccc21 (stereo in doubt; 29a) [listing 1 of 2 here] | – | inhibition [10]: 27% |
| 1 | 1500 | CCOC(C)n1c([S+]([O-])Cc2ncc(C)c(OC)c2C)nc2ccccc21 (stereo not given) | 1e-06 | – |
| – | > 1000 | CCSc1ccnc(C[S+]([O-])c2nc3ccccc3n2CSc2ccccc2)c1C (stereo not given) | 8e-06 | ED50 [6]: inactive |
| – | – | CC(OC(=O)C(C)(C)C)n1c([S+]([O-])Cc2ccccn2)nc2ccccc21 (stereo in doubt; 30b) [listing 2 of 2 here] | 2e-05 | – |
| 7 | – | COC(=O)CCC(=O)OCn1c([S+]([O-])Cc2ccccn2)nc2ccccc21 (stereo not given) | 2e-05 | – |
| 10 | – | CCSc1ccnc(C[S+]([O-])c2nc3ccccc3n2C(=O)OC(C)C)c1C (stereo not given) | 1.5e-05 | – |
| – | 20 | CCSc1ccnc(C[S+]([O-])c2nc3ccccc3n2C(=O)OCc2ccccc2)c1C (stereo not given) | 1.5e-06 | inhibition [3]: 40% |
| 9 | – | CCCCCCCC(=O)OCn1c([S+]([O-])Cc2ccccn2)nc2ccccc21 (stereo not given) | 2e-05 | – |
| – | – | CC(=O)OCn1c(SCc2nccc3c2CCC[S+]3[O-])nc2ccccc21 (stereo not given) | – | ED50 [15]: inactive |
| 5 | 5 | CCSc1ccnc(C[S+]([O-])c2nc3ccccc3n2C(=O)OCC(C)C)c1C (stereo not given) | 4e-06 | – |
| – | – | [O-][N+]1(Cn2c(SCc3ccccn3)nc3ccccc32)CCOCC1 | – | ID50 [5]: inactive; ED50 [6]: inactive |
| 6 | – | CC(C)COC(=O)OCn1c([S+]([O-])Cc2ccccn2)nc2ccccc21 (stereo not given) | 2e-05 | – |
| – | – | c1ccc(CSc2nc3ccccc3n2CCN2CCOCC2)nc1 | – | ID50 [5]: inactive; ED50 [6]: inactive |
| – | – | CCSc1ccnc(CSc2nc3ccccc3n2CC2CO2)c1C (stereo not given) | 8e-05 | ED50 [6]: inactive |
| < 1 | 1500 | COc1c(C)cnc(C[S+]([O-])c2nc3ccccc3n2C(C)OC(C)=O)c1C (stereo not given) | 4e-07 | – |
| – | – | CC(=O)OC(C)n1c([S+]([O-])Cc2ccccn2)nc2ccccc21 (stereo in doubt; 18b) | – | ID50 [9]: inactive |
| – | 8 | CC(=O)OCn1c([S+]([O-])Cc2ccccn2)nc2ccccc21 (stereo not given) | 0.0001 | ED50 [16]: 5 mg/kg |
| – | – | CCSc1ccnc(C[S+]([O-])c2nc3ccccc3n2COC)c1C (stereo not given) | – | ID50 ([2]; Stomach): inactive; ED50 [6]: inactive |
| – | 1000 | CCOCCn1c([S+]([O-])Cc2nccc(SCC)c2C)nc2ccccc21 (stereo not given) | 2e-06 | ED50 [6]: inactive |
| – | 400 | CC(OC(=O)c1ccccc1)n1c([S+]([O-])Cc2ccccn2)nc2ccccc21 (stereo in doubt; 29a) [listing 2 of 2 here] | 4e-05 | – |
| – | – | CC(OC(=O)C(C)(C)C)n1c([S+]([O-])Cc2ccccn2)nc2ccccc21 (stereo in doubt; 30a) | – | inhibition [10]: 32%; ID50 [9]: inactive |
| – | 20 | CCOC(=O)n1c([S+]([O-])Cc2nccc(SCC)c2C)nc2ccccc21 (stereo not given) | 2e-06 | inhibition [3]: 61% |
| 2 | 400 | CCSc1ccnc(C[S+]([O-])c2nc3ccccc3n2COC(C)=O)c1C (stereo not given) | 3e-07 | – |
| – | – | CCSc1ccnc(C[S+]([O-])c2nc3ccccc3n2CSC)c1C (stereo not given) | 9e-05 | IC50 [17]: Not Active; ED50 [6]: inactive |
| 10 | 30 | C=COC(=O)n1c([S+]([O-])Cc2nccc(SCC)c2C)nc2ccccc21 (stereo not given) | 1.5e-06 | – |

| Structure (SMILES) | ED50 [1] [mg/kg] | IC50 [4] [µM] | ID50 [2] [M] | further results |
| --- | --- | --- | --- | --- |
| CCSc1ccnc(C[S+]([O-])c2nc3ccccc3[nH]2)c1C (stereo not given) [DISUPRAZOLE] | 1 | 20 | 1e-07 | ED50 [11]: < 1 mg/kg |
